# Measured values from ChEMBL document CHEMBL1153716, “Constrained peptidomimetics reveal detailed geometric requirements of covalent prolyl oligopeptidase inhibitors” (J Med Chem, 2009).
# Activity calls are given as the source filed them. The calls are words filed in the database; no cut-off is given here.
# Legend:
# [1] = molecular target: T1, Prolyl endopeptidase (Homo sapiens) (UniProt P48147); assay: Inhibition of prolyl oligopeptidase in human astrocyte derived cell extracts assessed as blockade of Z-Gly-Pro-AMC substrate hydrolysis at 100 uM by fluorimetric assay
# T1 sequence (whole entry): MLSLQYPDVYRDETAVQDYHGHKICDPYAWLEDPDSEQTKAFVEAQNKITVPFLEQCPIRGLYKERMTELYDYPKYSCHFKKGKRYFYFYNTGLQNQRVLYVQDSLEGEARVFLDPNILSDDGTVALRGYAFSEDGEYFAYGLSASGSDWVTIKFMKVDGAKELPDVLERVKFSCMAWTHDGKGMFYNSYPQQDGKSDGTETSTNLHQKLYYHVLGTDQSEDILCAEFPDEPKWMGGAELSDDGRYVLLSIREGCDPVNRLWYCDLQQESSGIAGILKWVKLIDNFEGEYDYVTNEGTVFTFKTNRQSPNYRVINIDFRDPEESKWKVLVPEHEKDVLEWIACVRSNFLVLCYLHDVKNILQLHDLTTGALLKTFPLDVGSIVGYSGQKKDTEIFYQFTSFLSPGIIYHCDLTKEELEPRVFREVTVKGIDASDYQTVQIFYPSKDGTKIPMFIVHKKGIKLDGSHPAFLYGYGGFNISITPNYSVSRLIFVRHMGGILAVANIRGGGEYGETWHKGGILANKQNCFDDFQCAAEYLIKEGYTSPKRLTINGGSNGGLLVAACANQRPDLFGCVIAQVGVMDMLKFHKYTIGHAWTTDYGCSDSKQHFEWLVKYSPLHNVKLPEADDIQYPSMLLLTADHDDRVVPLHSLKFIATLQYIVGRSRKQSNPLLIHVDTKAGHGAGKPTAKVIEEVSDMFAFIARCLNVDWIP
# Method in brief: (§1)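 Confluent human glioblastoma (LN18, LN229, LNZ308), brain endothelial HCEC, or lung PO03 and skin PG98/5 fibroblasts extracted in PBS with 0.1% Triton X-100. Compound was diluted from methanol stock into water and preincubated 5-10 min at room temperature. Z-Gly-Pro-AMC was then added and read by fluorescence. Duplicate wells.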
# [2] = molecular target: T1, Prolyl endopeptidase (Homo sapiens); assay: Inhibition of prolyl oligopeptidase in human brain derived endothelial cell extracts assessed as blockade of Z-Gly-Pro-AMC substrate hydrolysis at 100 uM by fluorimetric assay; format: cell-free; method in brief: as §1
# [3] = molecular target: T1, Prolyl endopeptidase (Homo sapiens); assay: Inhibition of prolyl oligopeptidase in human fibroblast extracts assessed as blockade of Z-Gly-Pro-AMC substrate hydrolysis at 100 uM by fluorimetric assay; method in brief: as §1
# [4] = molecular target: Dipeptidyl peptidase 4 (Homo sapiens) (UniProt P27487); assay: Inhibition of DPP4 in human astrocyte derived cell extracts assessed as blockade of Gly-Pro-AMC substrate hydrolysis at 100 uM by fluorimetric assay
# Chain of Dipeptidyl peptidase 4 (Homo sapiens) (P27487 whole entry, looked up): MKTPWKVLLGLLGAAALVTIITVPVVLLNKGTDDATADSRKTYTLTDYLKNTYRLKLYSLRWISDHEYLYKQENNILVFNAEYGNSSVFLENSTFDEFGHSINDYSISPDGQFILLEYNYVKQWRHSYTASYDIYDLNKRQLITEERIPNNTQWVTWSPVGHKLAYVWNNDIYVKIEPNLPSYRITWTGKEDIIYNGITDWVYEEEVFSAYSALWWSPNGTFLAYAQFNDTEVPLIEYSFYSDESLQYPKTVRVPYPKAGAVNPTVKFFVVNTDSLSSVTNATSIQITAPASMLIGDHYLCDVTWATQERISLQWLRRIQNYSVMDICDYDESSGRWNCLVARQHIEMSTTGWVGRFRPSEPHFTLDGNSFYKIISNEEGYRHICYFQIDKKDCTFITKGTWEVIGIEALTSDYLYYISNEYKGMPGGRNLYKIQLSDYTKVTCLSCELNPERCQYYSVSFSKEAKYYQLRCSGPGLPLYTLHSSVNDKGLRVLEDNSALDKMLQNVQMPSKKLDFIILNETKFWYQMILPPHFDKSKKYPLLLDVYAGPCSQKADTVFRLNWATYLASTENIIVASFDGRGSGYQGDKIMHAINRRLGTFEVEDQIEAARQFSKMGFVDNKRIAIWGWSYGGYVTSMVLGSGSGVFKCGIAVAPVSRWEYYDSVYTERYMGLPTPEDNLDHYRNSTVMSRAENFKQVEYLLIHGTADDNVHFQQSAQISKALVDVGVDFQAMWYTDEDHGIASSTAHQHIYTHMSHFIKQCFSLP
# Method in brief: (§2)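 Confluent human cells (glioblastoma LN18, LN229, LNZ308; brain endothelial HCEC; lung PO03 or skin PG98/5 fibroblasts) grown in DMEM with 4.5 g/L glucose and 10% FCS, then lysed in PBS (pH 7.2-7.4) containing 0.1% Triton X-100. Compound was diluted from methanol stock into water and preincubated 5-10 min at room temperature. Gly-Pro-AMC was then added. Duplicate wells.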
# [5] = molecular target: Dipeptidyl peptidase 4 (Homo sapiens) (UniProt P27487); assay: Inhibition of DPP4 in human brain derived endothelial cell extracts assessed as blockade of Gly-Pro-AMC substrate hydrolysis at 100 uM by fluorimetric assay; format: cell-free; method in brief: as §2
# [6] = molecular target: Dipeptidyl peptidase 4 (Homo sapiens) (UniProt P27487); assay: Inhibition of DPP4 in human fibroblast extracts assessed as blockade of Gly-Pro-AMC substrate hydrolysis at 100 uM by fluorimetric assay; method in brief: as §2
# [7] = molecular target: T1, Prolyl endopeptidase (Homo sapiens); assay: Inhibition of prolyl oligopeptidase in intact human astrocyte derived cells assessed as blockade of Z-Gly-Pro-AMC substrate hydrolysis at 100 uM by fluorimetric assay
# Method in brief: (§3)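 Intact confluent human glioblastoma (LN18, LN229, LNZ308), brain endothelial HCEC, or lung PO03 and skin PG98/5 fibroblast monolayers in PBS (pH 7.2-7.4), cells grown beforehand in DMEM with 10% FCS. Compound was diluted from methanol stock into water and preincubated 5-10 min at room temperature. Z-Gly-Pro-AMC was then added and read fluorimetrically. Duplicate wells.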
# [8] = molecular target: T1, Prolyl endopeptidase (Homo sapiens); assay: Inhibition of prolyl oligopeptidase in intact human brain derived endothelial cells assessed as blockade of Z-Gly-Pro-AMC substrate hydrolysis at 100 uM by fluorimetric assay; format: cell-based; details: Endothelial cell; method in brief: as §3
# [9] = molecular target: T1, Prolyl endopeptidase (Homo sapiens); assay: Inhibition of prolyl oligopeptidase in intact human fibroblasts assessed as blockade of Z-Gly-Pro-AMC substrate hydrolysis at 100 uM by fluorimetric assay; method in brief: as §3
# [10] = molecular target: Dipeptidyl peptidase 4 (Homo sapiens) (UniProt P27487); assay: Inhibition of DPP4 in intact human astrocyte derived cells assessed as blockade of Gly-Pro-AMC substrate hydrolysis at 100 uM by fluorimetric assay
# Method in brief: (§4)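 Confluent intact human glioblastoma (LN18, LN229, LNZ308), brain endothelial HCEC, or lung PO03 and skin PG98/5 fibroblast monolayers kept in PBS (pH 7.2-7.4) without detergent. Compound was diluted from methanol stock into water and preincubated 5-10 min at room temperature. Gly-Pro-AMC was then added and hydrolysis read by fluorescence. Duplicate wells.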
# [11] = molecular target: Dipeptidyl peptidase 4 (Homo sapiens) (UniProt P27487); assay: Inhibition of DPP4 in intact human brain derived endothelial cells assessed as blockade of Gly-Pro-AMC substrate hydrolysis at 100 uM by fluorimetric assay; format: cell-based; details: Endothelial cell; method in brief: as §4
# [12] = molecular target: Dipeptidyl peptidase 4 (Homo sapiens) (UniProt P27487); assay: Inhibition of DPP4 in intact human fibroblasts assessed as blockade of Gly-Pro-AMC substrate hydrolysis at 100 uM by fluorimetric assay; method in brief: as §4
inhibition [1],inhibition [2],inhibition [3],inhibition [4],inhibition [5],inhibition [6],inhibition [7],inhibition [8],inhibition [9],inhibition [10],inhibition [11],inhibition [12],Compound
10%,10%,inactive,inactive,inactive,inactive,inactive,10%,inactive,inactive,inactive,inactive,C[C@H]1O[C@H]2C[C@@H](NC(=O)OCc3ccccc3)C(=O)N2[C@@H]1C#N
inactive,inactive,inactive,inactive,inactive,inactive,inactive,inactive,inactive,inactive,inactive,inactive,NC(=O)[C@@H]1CS[C@H]2C[C@@H](NC(=O)OCc3ccccc3)C(=O)N21
> 50%,> 50%,> 50%,inactive,inactive,inactive,> 50%,> 50%,> 50%,inactive,inactive,inactive,N#C[C@@H]1CS[C@H]2CC[C@@H](NC(=O)OCc3ccccc3)C(=O)N12
–,–,–,inactive,inactive,inactive,–,–,–,inactive,inactive,inactive,C[C@H](NC(=O)OCc1ccccc1)C(=O)N1CCC[C@H]1C#N
inactive,inactive,inactive,inactive,inactive,–,inactive,inactive,inactive,inactive,inactive,inactive,N#C[C@@H]1CCCN1
inactive,inactive,inactive,inactive,inactive,inactive,inactive,inactive,inactive,inactive,inactive,inactive,NC(=O)[C@@H]1CS[C@H]2C[C@H](NC(=O)OCc3ccccc3)C(=O)N21
> 50%,10%,10%,inactive,inactive,inactive,10%,inactive,inactive,inactive,inactive,inactive,N#CC1CCCCN1C(=O)CNC(=O)OCc1ccccc1 (racemic)
inactive,inactive,inactive,inactive,inactive,inactive,inactive,inactive,inactive,inactive,inactive,inactive,CC(C)(C)OC(=O)N1CCC[C@H]1C#N
–,–,–,inactive,inactive,inactive,–,–,–,inactive,inactive,inactive,N#C[C@@H]1CCCN1C(=O)CNC(=O)OCc1ccccc1
–,–,–,inactive,inactive,inactive,–,–,–,inactive,inactive,inactive,N#C[C@H]1CCCN1C(=O)CNC(=O)OCc1ccccc1
inactive,10%,inactive,inactive,inactive,inactive,inactive,inactive,10%,inactive,inactive,inactive,N#C[C@@H]1CCCN1C(=O)OCc1ccccc1
10%,> 50%,10%,inactive,inactive,inactive,inactive,10%,inactive,inactive,inactive,inactive,N#C[C@H]1CS[C@@H]2C[C@@H](NC(=O)OCc3ccccc3)C(=O)N12
inactive,inactive,10%,inactive,inactive,inactive,inactive,inactive,10%,inactive,inactive,inactive,N#C[C@@H]1CO[C@H]2C[C@H](NC(=O)OCc3ccccc3)C(=O)N12
10%,inactive,10%,inactive,inactive,inactive,inactive,inactive,10%,inactive,inactive,inactive,COC(=O)[C@@H]1CS[C@H]2C[C@H](NC(=O)OCc3ccccc3)C(=O)N21
10%,10%,inactive,inactive,inactive,inactive,inactive,10%,inactive,inactive,inactive,inactive,C[C@H]1O[C@H]2C[C@H](NC(=O)OCc3ccccc3)C(=O)N2[C@@H]1C#N
> 50%,> 50%,> 50%,inactive,inactive,inactive,> 50%,10%,> 50%,inactive,inactive,inactive,N#C[C@@H]1CS[C@H]2CC[C@H](NC(=O)OCc3ccccc3)C(=O)N12
–,–,–,inactive,inactive,inactive,–,–,–,inactive,inactive,inactive,C[C@@H](NC(=O)OCc1ccccc1)C(=O)N1CCC[C@H]1C#N
